According to ChEMBL document CHEMBL5223158, “Identification of 2-Aminoacyl-1,3,4-thiadiazoles as Prostaglandin E2 and Leukotriene Biosynthesis Inhibitors” (ACS Med Chem Lett, 2023):
The source made the active and inactive calls. The rule behind the calls is not given here.

Experiments:
[1] = biological target: T1, Polyunsaturated fatty acid 5-lipoxygenase (Homo sapiens) (UniProt P09917); test: Inhibition of human recombinant 5-LO expressed in Escherichia coli BL21 using arachidonic acid as substrate assessed as residual activity at 10 uM preincubated for 10 mins followed by substrate addition and measured after 10 mins by RP-HPLC analysis relative to control; details: time 20.0 min
T1 sequence (whole entry): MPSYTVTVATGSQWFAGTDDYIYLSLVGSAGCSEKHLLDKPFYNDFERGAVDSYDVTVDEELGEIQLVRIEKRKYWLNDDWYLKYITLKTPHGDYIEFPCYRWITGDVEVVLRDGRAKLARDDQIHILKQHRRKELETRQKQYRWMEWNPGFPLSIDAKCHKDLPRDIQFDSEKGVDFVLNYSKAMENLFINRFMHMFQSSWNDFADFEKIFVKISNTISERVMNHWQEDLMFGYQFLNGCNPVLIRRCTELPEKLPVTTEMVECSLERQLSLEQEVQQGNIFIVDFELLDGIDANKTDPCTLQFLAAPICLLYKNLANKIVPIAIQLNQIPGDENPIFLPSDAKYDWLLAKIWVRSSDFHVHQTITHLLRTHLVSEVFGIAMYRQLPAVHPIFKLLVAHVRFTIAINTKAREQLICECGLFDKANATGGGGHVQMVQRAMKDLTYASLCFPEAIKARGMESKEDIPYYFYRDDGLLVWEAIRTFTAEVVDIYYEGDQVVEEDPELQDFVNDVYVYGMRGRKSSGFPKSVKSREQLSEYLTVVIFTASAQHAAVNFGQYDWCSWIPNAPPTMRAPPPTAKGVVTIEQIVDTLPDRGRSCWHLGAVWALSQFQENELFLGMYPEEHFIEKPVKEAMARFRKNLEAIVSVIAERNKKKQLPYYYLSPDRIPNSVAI

Macrophage = test: Inhibition of 5-LO product formation in Staphylococcus aureus activated human monocyte derived macrophages at 10 uM preincubated for 15 mins followed by Staphylococcus aureus activation for 90 mins by UPLC-MS/MS analysis; type: functional, cell-based; details: time 105.0 min
A549 = test: Inhibition of PGE2 biosynthesis in IL-1β stimulated human A549 cells incubated for 24 hrs by ELISA; details: dose 5-10 µM
Mus musculus [2] = test: Anti-inflammatory activity against CD-1 mouse model of zymosan-induced peritonitis assessed as reduction in IL-1beta level at 10 mg/kg, ip pretreated with zymosan for 30 mins followed by compound addition and measured after 4 to 24 hrs by ELISA; type: functional, organism-based; details: time 4-24 hrs
Method in brief: (§1)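 Mice got zymosan 500 mg/kg i.p.; test compound was injected i.p. 30 min later. PBS-only controls were included, along with a dexamethasone (3 mg/kg) reference group. Peritoneal exudate was collected at 4 and 24 h. Total cells were counted, and IL-1β, IL-6, PGE2 and IL-10 were measured in exudate, normalized to exudate levels. Mean ± SD.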

J774.A1 [3] = test: Modulation of PGE2 production in LPS-stimulated mouse J774.A1 cells at 1 uM incubated for 24 hrs by ELISA; type: functional, cell-based
Method in brief: (§2)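 Murine J774A.1 macrophages were stimulated with LPS and exposed to test compounds. IL-6 and PGE2 released were measured in pg/mL. Mean ± SD.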

Mus musculus [4] = test: Anti-inflammatory activity against CD-1 mouse model of zymosan-induced peritonitis assessed as reduction in PGE2 level at 10 mg/kg, ip pretreated with zymosan for 30 mins followed by compound addition and measured after 4 to 24 hrs by ELISA; type: functional, organism-based; details: time 4-24 hrs; method in brief: as §1
Mus musculus [5] = test: (§3) Anti-inflammatory activity against CD-1 mouse model of zymosan-induced peritonitis assessed as reduction in leucocyte recruitment in lavage fluid at 1 to 10 mg/kg, ip pretreated with zymosan for 30 mins followed by compound addition and measured after 4 to 24 hrs by TC10 automated cell counter analysis; type: functional, organism-based; details: dose 1-10 mg/kg, time 4-24 hrs; method in brief: as §1
Mus musculus [6] = test: Anti-inflammatory activity against CD-1 mouse model of zymosan-induced peritonitis assessed as reduction in IL-10 level at 10 mg/kg, ip pretreated with zymosan for 30 mins followed by compound addition and measured after 24 hrs by ELISA; type: functional, organism-based; method in brief: as §1
J774.A1 [7] = test: Modulation of IL-6 production in LPS-stimulated mouse J774.A1 cells at 1 uM incubated for 24 hrs by ELISA; type: functional, cell-based; method in brief: as §2
Mus musculus [8] = test: Anti-inflammatory activity against CD-1 mouse model of zymosan-induced peritonitis assessed as reduction in IL-6 level at 10 mg/kg, ip pretreated with zymosan for 30 mins followed by compound addition and measured after 4 to 24 hrs by ELISA; type: functional, organism-based; details: time 4-24 hrs; method in brief: as §1
Mus musculus [9] = test: Anti-inflammatory activity against CD-1 mouse model of zymosan-induced peritonitis assessed as reduction in PGE2 level at 3 mg/kg, ip pretreated with zymosan for 30 mins followed by compound addition and measured after 4 to 24 hrs by ELISA; type: functional, organism-based; details: time 4-24 hrs
Mus musculus [10] = test: Anti-inflammatory activity against CD-1 mouse model of zymosan-induced peritonitis assessed as reduction in IL-6 level at 3 mg/kg, ip pretreated with zymosan for 30 mins followed by compound addition and measured after 4 to 24 hrs by ELISA; type: functional, organism-based; details: time 4-24 hrs
Mus musculus [11] = test: Anti-inflammatory activity against CD-1 mouse model of zymosan-induced peritonitis assessed as reduction in IL-10 level at 3 mg/kg, ip pretreated with zymosan for 30 mins followed by compound addition and measured after 24 hrs by ELISA; type: functional, organism-based
Mus musculus [12] = test: Anti-inflammatory activity against CD-1 mouse model of zymosan-induced peritonitis assessed as reduction in IL-1beta level at 3 mg/kg, ip pretreated with zymosan for 30 mins followed by compound addition and measured after 4 to 24 hrs by ELISA; type: functional, organism-based; details: time 4-24 hrs
Mus musculus [13] = test: as §3, with “peritoneal cavity” for “lavage fluid”, “3” for “1 to 10”; type: functional, organism-based; details: time 4-24 hrs
[14] = biological target: T2, Polyunsaturated fatty acid 5-lipoxygenase (Homo sapiens, UniProt P09917); test: Inhibition of human recombinant 5-LO expressed in Escherichia coli BL21 using arachidonic acid as substrate preincubated for 10 mins followed by substrate addition and measured after 10 mins by RP-HPLC analysis
T2 sequence (P09917 whole entry): T1 sequence (whole entry)

| SMILES | Activity [1] | 5-LO product formation inhibition (active/inactive) (Macrophage) | inhibition (A549) | Activity (J774.A1 [3]) | Activity (J774.A1 [7]) | IC50 [14] | also measured |
| --- | --- | --- | --- | --- | --- | --- | --- |
| Nc1ccccc1-c1ccc(-c2nnc(NC(=O)c3c(Cl)ccnc3Cl)s2)cc1 | 75.9% | Active | Dose-Dependent Effect | – | – | – | – |
| O=C(Nc1nnc(-c2ccc(-c3cccc(O)c3)cc2)s1)c1ccccc1Br | 125% | Active | – | Active | Active | – | Activity (Mus musculus [2]): Active; Activity (Mus musculus [4]): Active; Activity (Mus musculus [5]): Active; Activity (Mus musculus [6]): Active; Activity (Mus musculus [8]): Active |
| C[C@@H]1C[C@H]2[C@@H]3CCC4=CC(=O)C=C[C@]4(C)[C@@]3(F)[C@@H](O)C[C@]2(C)[C@@]1(O)C(=O)CO | – | – | – | – | – | – | Activity (Mus musculus [9]): Active; Activity (Mus musculus [10]): Active; Activity (Mus musculus [11]): Active; Activity (Mus musculus [12]): Active; Activity (Mus musculus [13]): Active |
| Nc1ccccc1-c1ccc(-c2nnc(NC(=O)c3ccccc3Br)s2)cc1 | – | Active | Dose-Dependent Effect | Active | inactive | 24.3 µM | – |
| Cc1cc(C(=O)Nc2nnc(-c3ccc(-c4cccc(O)c4)cc3)s2)cc(Cl)n1 | – | inactive | – | – | – | – | – |
| Cc1cc(C(=O)Nc2nnc(-c3ccc(-c4ccccc4N)cc3)s2)cc(Cl)n1 | – | Active | Dose-Dependent Effect | – | – | 42.8 µM | – |
